42 compounds from ChEMBL document CHEMBL1221391, “Identification of novel antitubercular compounds through hybrid virtual screening approach” (Bioorg Med Chem, 2010) can be followed below.

≈ marks a conversion by molar mass, not a printed value. A value given as a limit tells only on which side of the number the result lay.

The subject of this assay is Mycobacterium tuberculosis. As to the kind of experiment: Antitubercular activity against Mycobacterium tuberculosis H37Rv after 7 days. The class given is functional, organism-based. To be noted: 168 h. In short, it runs like this: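 MABA in 7H9 broth with 0.2% glycerol, 1.0 g/l Casitone, 10% OADC and 0.05% Tween 80, grown to OD600 0.4. Culture diluted 1:50 to give 2 × 10^5 CFU/ml. Twofold serial dilutions made from DMSO stock. Incubated 37 °C for 7 days, then alamar blue added and read after 24 h. MIC is the lowest concentration preventing the blue-to-pink change. Rifampicin reference.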
Usually MIC stands for the lowest concentration that inhibits growth of the organism. A lower MIC goes with a more susceptible organism. The compound `O=C(NCc1ccc(F)cc1)C1CC(=O)N(C2CCCCCCC2)C1` (stereo not drawn) gave an MIC of 369 µM (≈ 128 µg/mL). As a reminder, the IC50 is the concentration at which inhibition is half-maximal. `CCCCc1ccc(Oc2ccc(Cl)cc2Cl)c(O)c1`: the IC50 was determined as 91 nM and the MIC was 30 µM (≈ 9.34 µg/mL). With `Cc1ccc(OC(=O)c2ccc(Cl)cc2)cc1`, inhibition of growth (MIC) required 259 µM (≈ 64 µg/mL). The compound `Cc1ccc(C(=O)N2CCN(c3cccc(Cl)c3)CC2)cc1C` showed an IC50 of 990 nM and a minimum inhibitory concentration (MIC) of over 125 µM. The compound `Oc1cc(CCc2ccccc2)ccc1Oc1ccc(Cl)cc1Cl` yielded a half-maximal inhibitory concentration (IC50) of 21 nM and an MIC of 52 µM (≈ 18.7 µg/mL). On to `Cc1oc(-c2ccccc2)nc1CN1CCN(C(=O)c2ccccc2)CC1`, for which 187 µM (≈ 67.8 µg/mL) was the least that counted as inhibitory (MIC).

`Oc1cc(Cc2ccccc2)ccc1Oc1ccc(Cl)cc1Cl`: the half-inhibitory concentration (IC50) is 51 nM and the MIC was 27 µM (≈ 9.32 µg/mL). Taken in the same sequence, the figures for `CN(Cc1c2ccccc2cc2ccccc12)C(=O)C1CC(=O)N(C2CCCCCCC2)C1` (stereo not drawn) were 320 nM and 62.5 µM (≈ 27.7 µg/mL). For `S=C(c1ccc(Br)cc1)N1CCN(Cc2ccccc2)CC1`, the lowest concentration to inhibit growth (MIC) was 85.2 µM (≈ 32 µg/mL). Consider `Cc1ccc(C(=O)CC(=O)c2ccc(Cl)cc2)c(O)c1`, for which inhibition of growth (MIC) required 13.8 µM (≈ 4 µg/mL). Turning to `CN(Cc1c2ccccc2cc2ccccc12)C(=O)C1CC(=O)N(C2CC3CCC2C3)C1` (stereo not drawn), the IC50 worked out at 460 nM and the minimum inhibitory concentration (MIC) was 125 µM (≈ 53.3 µg/mL). As for `CO[C@H]1/C=C/O[C@@]2(C)Oc3c(C)c(O)c4c(O)c(c(/C=N/N5CCN(C)CC5)c(O)c4c3C2=O)NC(=O)/C(C)=C\C=C\[C@H](C)[C@H](O)[C@@H](C)[C@@H](O)[C@@H](C)[C@H](OC(C)=O)[C@@H]1C` [RIFAMPIN], the MIC came to 0.01 µM (≈ 0.00823 µg/mL). On the same count and under the same terms, as for `Cc1ccc(NC(=O)C2CC(=O)N(CCc3c[nH]c4ccc(Cl)cc34)C2)cc1` (stereo not drawn), the figure is 80.8 µM (≈ 32 µg/mL).

On to `Cc1ccc(/N=C/c2cc(Cc3ccccc3Cl)ccc2O)c(O)c1`, for which 182 µM (≈ 64 µg/mL) was the least that counted as inhibitory (MIC).

`CCc1ccc(O)c(/N=C/c2cc(Cl)cc(Cl)c2O)c1` gave an MIC of 206 µM (≈ 64 µg/mL). Turning to `CCCCCc1ccc(OC(=O)c2ccc(Cl)cc2)cc1`, the MIC stood at 106 µM (≈ 32 µg/mL). `CCCCCCCCc1ccc(Oc2ccccc2)c(O)c1` showed a half-maximal inhibitory concentration (IC50) of 5 nM and a minimum inhibitory concentration (MIC) of 6.4 µM (≈ 1.91 µg/mL). `CCc1ccc(C(=O)Oc2cccnc2)cc1` yielded an MIC of 563 µM (≈ 128 µg/mL).

Turning to `O=C(c1ccc(F)cc1)N1CCN(C2c3ccccc3-c3ccccc32)CC1`, the lowest concentration to inhibit growth (MIC) was 85.9 µM (≈ 32 µg/mL). Take `CCCCCc1ccc(Oc2ccccc2)c(O)c1`: the half-inhibitory concentration (IC50) was 17 nM and the MIC came to 3.5 µM (≈ 0.897 µg/mL). As to `O=C(Nc1cc(Br)cc(C(F)(F)F)c1)C1CC(=O)N(C2CCCCC2)C1` (stereo not drawn), the IC50 amounted to 850 nM and the minimum inhibitory concentration (MIC) was found to be 62.5 µM (≈ 27.1 µg/mL). On to `CCCCCCCc1ccc(C(=O)Oc2ccc([N+](=O)[O-])cc2)cc1`, for which 187 µM (≈ 64 µg/mL) was the least that counted as inhibitory (MIC).

In turn, `Cc1ccc(C(=O)N2CCN(C3c4ccccc4-c4ccccc43)CC2)cc1` displayed an IC50 of 400 nM and an MIC of over 125 µM. `O=C(CCN1C(=O)c2ccccc2C1=O)N1CCN(C(c2ccccc2)c2ccccc2)CC1` yielded a minimal inhibitory concentration (MIC) of 141 µM (≈ 64 µg/mL).

With `O=[N+]([O-])c1ccc(Oc2cc(C(F)(F)F)ccc2Cl)cc1O`, the lowest concentration to inhibit growth (MIC) was 384 µM (≈ 128 µg/mL). The same measure, in the same setting: as for `COc1cccc(CNC(=O)CN2CCCN(Cc3ccc(Cl)cc3)S2(=O)=O)c1`, the figure is 146 µM (≈ 64 µg/mL). The compound `Oc1cc(CCCc2ccccc2)ccc1Oc1ccc(Cl)cc1Cl` showed an IC50 of 50 nM and an MIC of 50 µM (≈ 18.7 µg/mL). For `Cc1ccc(C(=O)N2CCN(S(=O)(=O)c3ccccc3)CC2)cc1`, inhibition of growth (MIC) required 372 µM (≈ 128 µg/mL). On the same count and under the same terms, the value for `O=C1c2ccc(Oc3cccc([N+](=O)[O-])c3)cc2C(=O)N1c1ccccc1O` was 85 µM (≈ 32 µg/mL); that for `O=C(c1cccs1)N1CCN(C2c3ccccc3-c3ccccc32)CC1` was 355 µM (≈ 128 µg/mL). Regarding `CCCCCCc1ccc(Oc2ccccc2)c(O)c1`, the IC50 turned out to be 11 nM and it took 7.8 µM (≈ 2.11 µg/mL) to inhibit growth (MIC). Taken in the same sequence, the figures for `CC(C)Cc1ccc(Oc2ccc(Cl)cc2Cl)c(O)c1` were 96 nM and 60 µM (≈ 18.7 µg/mL). Taken in the same sequence, the figures for `CN(C(=O)C1CC(=O)N(C2CCCCCC2)C1)c1cc(-c2ccccc2)c(O)c(-c2ccccc2)c1` (stereo not drawn) were 360 nM and over 125 µM. Regarding `CCCCCCCCCCCCCCc1ccc(Oc2ccccc2)c(O)c1`, the IC50 was found to be 150 nM and the minimal inhibitory concentration (MIC) worked out at 460 µM (≈ 176 µg/mL). For `O=C(c1ccccc1)N1CCN(C2c3ccccc3-c3ccccc32)CC1`, in that order: 90 nM and over 125 µM. `Cc1[nH]c2cc(C(=O)N3CCN(Cc4ccccc4)CC3)ccc2c1C` showed an MIC of 368 µM (≈ 128 µg/mL). With `O=C(Nc1ccc(C(F)(F)F)cc1)NC1CC(=O)N(C2CCCC2)C1` (stereo not drawn), 180 µM (≈ 64 µg/mL) was the least that counted as inhibitory (MIC). The same measure, in the same setting: as for `CCCCCCc1ccc(C(=O)Oc2ccc(Cl)cc2)cc1`, the figure is 202 µM (≈ 64 µg/mL); as for `O=C(C1CC(=O)N(C2CCCC2)C1)N1CCC(Cc2ccccc2)CC1` (stereo not drawn), 361 µM (≈ 128 µg/mL); as for `Cc1ccc(S(=O)(=O)N2CCN(C(=O)c3ccc(Br)cc3)CC2)cc1`, 302 µM (≈ 128 µg/mL).

Turning to `Oc1cccc(Oc2c(F)c(F)nc(F)c2F)c1`, 247 µM (≈ 64 µg/mL) was the least that counted as inhibitory (MIC). `O=C(Nc1ccccc1O)c1ccc(Oc2ccc([N+](=O)[O-])cc2)cc1` displayed a minimum inhibitory concentration (MIC) of 5.7 µM (≈ 2 µg/mL).
